Reference: PMC3447998 (Biochemistry, 2012)
“Also recorded” adds a separate entry of the source. Where a SMILES comes first, the peptide text is derived from it. Where no end group is shown, it is not given here. The star is where a group is joined. X2 = C[N+](C)(C)[C@@H](CO)C(=O)*; X1 = C[N+]1(C)CCC[C@H]1C(=O)*

What was measured:
[1] = test system: N-terminus of protein; details: yeast and mammals; ref [24],[25]; cited from earlier work
[2] = molecular target: T1, recombinant human NRMT (Homo sapiens, UniProt Q9BV86); assay: Isothermal titration calorimetry; assay type: binding; details: 25°C, pH 8.0; for binding to recombinant human NRMT (in words): 10 residue RCC1 N-terminal peptides
T1 sequence (Q9BV86 1-223): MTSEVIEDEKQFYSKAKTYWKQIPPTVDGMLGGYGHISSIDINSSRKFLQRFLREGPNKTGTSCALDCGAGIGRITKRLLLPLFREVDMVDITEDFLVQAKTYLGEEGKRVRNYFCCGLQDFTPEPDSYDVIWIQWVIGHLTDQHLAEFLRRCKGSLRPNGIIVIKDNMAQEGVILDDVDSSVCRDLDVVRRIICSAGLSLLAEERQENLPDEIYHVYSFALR
Outline: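 Recombinant NRMT was dialyzed overnight at 4°C against 50 mM Tris, 50 mM potassium acetate, pH 8.0. Ten-residue RCC1 N-terminal peptides, unmodified or N-methylated, were dissolved in the same buffer. At 25°C, 100 µM enzyme was titrated with 800–1000 µM peptide, and binding curves were fitted.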

[3] = test system: recombinant NRMT (SPK-RCC1 substrate); assay: In vitro product inhibition assay, SPK-RCC1 substrate; assay type: biochemical; details: increasing concentrations of product peptide; n=2
Outline: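 Recombinant NRMT methylated RCC1 protein substrates bearing SPK or PPK N-termini in vitro. Increasing concentrations of N-trimethylated SPK or N-dimethylated PPK RCC1 product peptides were present. The read-out was N-terminal methylation of the substrate protein, normalized to the lowest product-peptide condition.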

[4] = test system: endogenous NRMT (293LT cells); assay: Co-precipitation of endogenous NRMT with FLAG-tagged substrate proteins; assay type: binding; details: C-terminally FLAG-tagged protein expressed in 293LT cells
Outline: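 C-terminally FLAG-tagged RCC1 or VRK2 expressed in 293LT cells, immunoprecipitated with anti-FLAG, and run on 10% polyacrylamide gel with Coomassie staining. On-bead material washed 3× with 100 mM ammonium bicarbonate (pH 8.0), then reduced, carbamidomethylated and digested with endoproteinase Glu-C (enzyme:protein 1:20). Peptides acidified to pH 3.5 and analysed by nano-LC-MS on C18 capillary columns.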

Compound: PWP1: protein with MNR-N-terminus
- N-terminal acetylation reported (in words) [1]: reported to be N-terminally acetylated

Compound: CC[C@H](C)[C@H](NC(=O)[C@H](CCCNC(=N)N)NC(=O)[C@H](CCCCN)NC(=O)[C@@H]1CCCN1C(=O)[C@H](CO)[N+](C)(C)C)C(=O)N[C@@H](C)C(=O)N[C@@H](CCCCN)C(=O)N[C@@H](CCCNC(=N)N)C(=O)N[C@@H](CCCNC(=N)N)C(=O)N[C@@H](CO)C(=O)O [me3SPKRIAKRRS] (X2-PKRIAKRRS-OH; C-terminus assumed)
- binding to recombinant human NRMT (in words) [2]: bound to recombinant human NRMT with high affinity
- concentration of efficient inhibition of N-terminal methylation of SPK-RCC1 [3]: 1.3 µM

Compound: CC[C@H](C)[C@H](NC(=O)[C@H](CCCNC(=N)N)NC(=O)[C@H](CCCCN)NC(=O)[C@@H]1CCCN1C(=O)[C@@H]1CCC[N+]1(C)C)C(=O)N[C@@H](C)C(=O)N[C@@H](CCCCN)C(=O)N[C@@H](CCCNC(=N)N)C(=O)N[C@@H](CCCNC(=N)N)C(=O)N[C@@H](CO)C(=O)O [me2PPKRIAKRRS] (X1-PKRIAKRRS-OH; C-terminus assumed)
- binding to recombinant human NRMT (in words) [2]: bound to recombinant human NRMT with high affinity
- concentration of efficient inhibition of N-terminal methylation of SPK-RCC1 [3]: 1.3 µM

Compound: VRK2-FLAG: FLAG-tagged VRK2, possesses a P-P-K motif
- capture / co-precipitation of endogenous NRMT (in words) [4]: efficiently captured endogenous NRMT
- capture / co-precipitation of endogenous NRMT (in words) ([4]; listed as VRK2): captured more NRMT than the RCC1; also recorded: NRMT is co-precipitated

Compound: PPQRIAKRRS
- binding to recombinant human NRMT (in words) [2]: very low affinity binding (in mM range, data not shown)

Compound: SPQRIAKRRS
- binding to recombinant human NRMT (in words) [2]: very low affinity binding (in mM range, data not shown)

Compound: PPKRIAKRRS [PPKRIAKRRS]
- Kd ([2]; Kd, bi-phasic titration curve, second phase): 136 nM
